Values after ≈ are worked out from the molar mass of the structure shown.
What was measured:
[1] = target: Alanine racemase, biosynthetic (Escherichia coli K-12) (UniProt P0A6B4); test: Compound was tested for enzyme activity against alanine racemase; per mg of protein
Outline: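 E. coli JSR-0 grown at 37 °C in Davis-Mingioli medium with Met/Pro (50 µg/mL) and Leu/Ile/Val (100 µg/mL). Some cultures had 5% sucrose or 500 µg/mL L-Ala. Agent added at ~100 Klett units; cells harvested after 30 min, washed and sonicated. Racemase read D→L in the supernatant, coupled to L-alanine dehydrogenase (NADH, 340 nm): 10 mM D-Ala, 5 mM NAD+, CHES pH 9.0, 37 °C.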

[2] = tested on: Escherichia coli; test: Compound was tested for enzyme activity against transaminase B; per mg of protein
Outline: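 Homogenates of E. coli JSR-0 taken 30 min after agent addition at ~100 Klett units (Davis-Mingioli medium with Met/Pro, Leu/Ile/Val, and in some cultures sucrose or L-Ala). Valine→α-ketoisovalerate transamination read in Tris-HCl pH 7.8 with pyridoxal phosphate and α-ketoglutarate at 37 °C. Timed aliquots derivatized with 2,4-dinitrophenylhydrazine; hydrazone read at 430 nm against a standard curve.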

[3] = tested on: Staphylococcus epidermidis; test: Compound was tested for antibacterial activity against Staphylococcus epidermidis; assay type: functional
Outline: (§1)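 Agar dilution MIC on defined peptide susceptibility agar. Inoculum made by growing overnight in liquid peptide susceptibility medium, then diluting to about 1 × 10^7 cfu/mL. Applied by Steers replicator to plates carrying serial 2-fold peptide dilutions. Incubated overnight at 37 °C. MIC = lowest concentration allowing growth of fewer than 10 colonies after 16-18 h.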

[4] = tested on: Shigella flexneri; test: Compound was tested for antibacterial activity against Shigella flexneri; assay type: functional; outline: as §1
[5] = tested on: Enterobacter cloacae; test: Compound was tested for antibacterial activity against Enterobacter cloacae; assay type: functional; outline: as §1
[6] = tested on: Streptococcus pyogenes; test: Compound was tested for antibacterial activity against Streptococcus pyogenes; assay type: functional
Outline: (§2)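 Inoculum made from colonies grown overnight on chocolate or blood agar, resuspended in liquid medium to 10' cfu/mL. Applied by Steers replicator to serial 2-fold peptide dilutions. Incubated overnight at 37 °C under 7% CO2. MIC = lowest concentration giving fewer than 10 colonies at 16-18 h.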

[7] = tested on: Haemophilus influenzae; test: Compound was tested for antibacterial activity against Hemophilus influenzae; assay type: functional; outline: as §2
[8] = tested on: Staphylococcus aureus; test: Compound was tested for antibacterial activity against Staphylococcus aureus; assay type: functional; outline: as §1
[9] = tested on: Escherichia coli; test: Compound was tested for antibacterial activity against Escherichia coli; assay type: functional; outline: as §1
[10] = tested on: Proteus mirabilis; test: Compound was tested for antibacterial activity against Proteus mirabilis; assay type: functional; outline: as §1
[11] = tested on: Enterococcus faecalis; test: Compound was tested for antibacterial activity against Streptococcus faecalis; assay type: functional; outline: as §1
[12] = tested on: Morganella morganii; test: Compound was tested for antibacterial activity against Morganella morganii; assay type: functional; outline: as §1
[13] = tested on: Streptococcus agalactiae; test: Compound was tested for antibacterial activity against Streptococcus agalactiae; assay type: functional; outline: as §2

Sequence of Alanine racemase, biosynthetic (Escherichia coli K-12) (P0A6B4 whole entry): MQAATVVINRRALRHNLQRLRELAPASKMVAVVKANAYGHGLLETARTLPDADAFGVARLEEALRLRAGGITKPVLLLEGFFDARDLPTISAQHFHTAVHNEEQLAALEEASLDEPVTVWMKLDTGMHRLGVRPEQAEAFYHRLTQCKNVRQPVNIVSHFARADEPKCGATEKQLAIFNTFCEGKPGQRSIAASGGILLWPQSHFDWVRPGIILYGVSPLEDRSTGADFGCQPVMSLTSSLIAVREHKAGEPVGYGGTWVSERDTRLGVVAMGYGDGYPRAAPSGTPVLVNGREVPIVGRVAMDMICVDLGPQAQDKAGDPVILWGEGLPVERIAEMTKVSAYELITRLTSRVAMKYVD

| specific activity [1] [µmol/min/mg] | specific activity [2] [µmol/min/mg] | MIC [3] [µg/mL] | MIC [4] [µg/mL] | MIC [5] [µg/mL] | MIC [6] [µg/mL] | MIC [7] [µg/mL] | MIC [8] [µg/mL] | MIC [9] [µg/mL] | MIC [10] [µg/mL] | MIC [11] [µg/mL] | MIC [12] [µg/mL] | MIC [13] [µg/mL] | Compound |
| --- | --- | --- | --- | --- | --- | --- | --- | --- | --- | --- | --- | --- | --- |
| 0.0117 | 0 | 0.0125 (≈ 0.0642 µM) |  |  |  |  |  |  |  |  |  |  | C[C@H](N)C(=O)N[C@@H](CCl)C(=O)O |
|  |  | 0.0125 (≈ 0.0528 µM) | 3.12 (≈ 13.2 µM) | 6.25 (≈ 26.4 µM) | 25 (≈ 106 µM) | 25 (≈ 106 µM) | 0.0125 (≈ 0.0528 µM) | 3.12 (≈ 13.2 µM) | > 100 | 3.12 (≈ 13.2 µM) | > 100 | < 0.1 | CCCC[C@H](N)C(=O)N[C@@H](CCl)C(=O)O |
